The source of these data is ChEMBL document CHEMBL3751813, “Nonpeptidic Amphiphilic Xanthone Derivatives: Structure-Activity Relationship and Membrane-Targeting Properties” (J Med Chem, 2016).

The structures appear in SMILES notation. ≈ marks a conversion by molar mass, not a printed value. Where only a bound is given, the exact number is not on record here.

For series [1], the system named is Staphylococcus aureus. Put plainly: Antibacterial activity against clinical isolates of Staphylococcus aureus DM4001R after 24 hrs by […]. Type of series: functional.
Series [2] concerns Staphylococcus aureus. Put plainly: Antibacterial activity against clinical isolates of methicillin-resistant Staphylococcus aureus DM9808R after 24 hrs by […]. It counts as functional.
For series [3], the system named is Staphylococcus aureus. Kind of series: Antibacterial activity against clinical isolates of methicillin-resistant Staphylococcus aureus DM21455 after 24 hrs by […]. As to conditions: DM21455, 24 h. Type of series: functional.
The subject of the next series is Bacillus cereus. Put plainly: Antibacterial activity against clinical isolates of Bacillus cereus ATCC 11778 after 24 hrs by […]. It counts as functional. The settings on record: ATCC 11778, 24 h.
Series [4] is described as follows: Hemolytic activity against New Zealand white rabbit RBC after 1 hr by microplate reader analysis. Type of series: ADME, cell-based, Oryctolagus cuniculus, Erythrocyte. As to conditions: rabbit red blood cells. In a few lines: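 Rabbit RBCs spun from serum at 3,000 rpm for 10 min and washed twice in PBS. Mixed with compound in DMF at 4% v/v RBCs, 1 h at 37 °C. After centrifugation, hemoglobin in the supernatant read at 576 nm. 2% Triton X-100 was the positive control and 1% DMF the negative control.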

Series [5] in a line: Selectivity index, ratio of HC50 for hemolytic activity against New Zealand white rabbit RBC to MIC for clinical isolates of Staphylococcus aureus DM4001.
Series [6] has as its system Staphylococcus aureus. Kind of series: Induction of membrane permeabilization in clinical isolates of Staphylococcus aureus DM4001 at MIC by SYTOX green uptake assay. Type of series: functional. In a few lines:
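Exponential-phase cells washed twice in 20 mM PBS pH 7 and adjusted to OD620 0.09. Given 3 µM SYTOX Green and kept in the dark until fluorescence was stable, then compound added. Fluorescence followed in a stirred cuvette at ex 504/em 523 nm. Melittin 10 µg/mL was the positive control. Run at least twice; one run reported.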

Series [7] concerns Staphylococcus aureus. Put plainly: Induction of membrane permeabilization in clinical isolates of Staphylococcus aureus DM4001 assessed as ATP leakage at MIC incubated for 10 mins by firefly luciferase based luminometry analysis. It counts as functional. In a few lines: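 Exponential-phase cells washed twice in 20 mM PBS pH 7 and set to OD620 0.3. Exposed 10 min at 37 °C, then spun at 4000 rpm for 5 min. Supernatant mixed with luciferase reagent (1 mM DTT, 0.5 mM D-luciferin, 1.25 µg/mL firefly luciferase). Luminescence read over 30 cycles.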

Take `COc1c(OCCCCN2CCN(C)CC2)cc2oc3cc(OCCCCN4CCN(C)CC4)c(CC=C(C)C)c(O)c3c(=O)c2c1CC=C(C)C`: the MIC was found to be 6.25 µg/mL (≈ 8.69 µM) in the series with Staphylococcus aureus [1], 12.5 µg/mL (≈ 17.4 µM) with Staphylococcus aureus [2], 12.5 µg/mL (≈ 17.4 µM) in the series with Staphylococcus aureus [3] and 12.5 µg/mL (≈ 17.4 µM) against Bacillus cereus. For the same compound, the HC50 at 1 h in series [4] stood at 32.3 µg/mL. The Selectivity ratio in series [5] was found to be 5.2. The figures for the Activity in the series on Staphylococcus aureus [6] and with Staphylococcus aureus [7] were 7129 cps and 3727 nM, respectively.
In the case of `COc1c(OCCCCn2cncn2)cc2oc3cc(OCCCCn4cncn4)c(CC=C(C)C)c(O)c3c(=O)c2c1CC=C(C)C`, the MIC in the series with Staphylococcus aureus [1], against Staphylococcus aureus [2], with Staphylococcus aureus [3] and with Bacillus cereus was > 50 µg/mL in each case. Also, the HC50 at 1 h in series [4] was > 200 µg/mL. The Activity in the series on Staphylococcus aureus [6] is 1979 cps; in the series with Staphylococcus aureus [7], 416 nM.
Consider `CCN(CCO)CCCCOc1cc2oc3cc(OCCCCN(CC)CCO)c(OC)c(CC=C(C)C)c3c(=O)c2c(O)c1CC=C(C)C`, for which the MIC against Staphylococcus aureus [1] worked out at 6.25 µg/mL (≈ 8.97 µM); with Staphylococcus aureus [2], 3.12 µg/mL (≈ 4.48 µM); with Staphylococcus aureus [3], 6.25 µg/mL (≈ 8.97 µM); with Bacillus cereus it was 3.12 µg/mL (≈ 4.48 µM). The compound also displayed a concentration for 50% haemolysis (HC50) at 1 h in series [4] of 31.8 µg/mL. Besides, the Selectivity ratio in series [5] turned out to be 5.1. Also, the Activity is 112772 cps in the series on Staphylococcus aureus [6] and 5027 nM with Staphylococcus aureus [7].
Regarding `COc1c(OCCCCN2CCN(C(=O)OC(C)(C)C)CC2)cc2oc3cc(OCCCCN4CCN(C(=O)OC(C)(C)C)CC4)c(CC=C(C)C)c(O)c3c(=O)c2c1CC=C(C)C`, the MIC in the series on Staphylococcus aureus [1], against Staphylococcus aureus [2], against Staphylococcus aureus [3] and against Bacillus cereus was > 50 µg/mL each time. In addition, the 50% haemolytic concentration (HC50) at 1 h in series [4] was > 200 µg/mL.
`COc1c(OCCCCN2C(=O)c3ccccc3C2=O)cc2oc3cc(OCCCCN4C(=O)c5ccccc5C4=O)c(CC=C(C)C)c(O)c3c(=O)c2c1CC=C(C)C`: the MIC with Staphylococcus aureus [1], against Staphylococcus aureus [2], in the series with Staphylococcus aureus [3] and in the series with Bacillus cereus was > 50 µg/mL in each case. Also, the 50% haemolytic concentration (HC50) at 1 h in series [4] was > 200 µg/mL.
Consider `CCCCCCN(C)CCCCOc1cc2oc3cc(OCCCCN(C)CCCCCC)c(OC)c(CC=C(C)C)c3c(=O)c2c(O)c1CC=C(C)C`, for which the MIC against Staphylococcus aureus [1], against Staphylococcus aureus [2], in the series on Staphylococcus aureus [3] and against Bacillus cereus was 50 µg/mL (≈ 66.7 µM) in each case. In addition, the HC50 at 1 h in series [4] is > 200 µg/mL. The Selectivity ratio in series [5] was > 4. For the same compound, the Activity with Staphylococcus aureus [6] stood at 74047 cps; in the series on Staphylococcus aureus [7], 8545 nM.
Regarding `CCCN(CCC)CCCCOc1cc2oc3cc(OCCCCN(CCC)CCC)c(OC)c(CC=C(C)C)c3c(=O)c2c(O)c1CC=C(C)C`, the MIC against Staphylococcus aureus [1] is 25 µg/mL (≈ 34.7 µM); against Staphylococcus aureus [2], 50 µg/mL (≈ 69.3 µM); in the series on Staphylococcus aureus [3], 25 µg/mL (≈ 34.7 µM); in the series on Bacillus cereus it was 50 µg/mL (≈ 69.3 µM). For the same compound, in series [4], the HC50 at 1 h was > 200 µg/mL. For the same compound, in series [5], the Selectivity ratio was > 8. Also, the results for the Activity in the series on Staphylococcus aureus [6] and in the series on Staphylococcus aureus [7] were 53637 cps and 5123 nM, respectively.
As to `CCN1CCN(CCCCOc2cc3oc4cc(OCCCCN5CCN(CC)CC5)c(OC)c(CC=C(C)C)c4c(=O)c3c(O)c2CC=C(C)C)CC1`, the MIC is 25 µg/mL (≈ 33.5 µM) against Staphylococcus aureus [1], 12.5 µg/mL (≈ 16.7 µM) against Staphylococcus aureus [2], 6.25 µg/mL (≈ 8.37 µM) in the series with Staphylococcus aureus [3] and 25 µg/mL (≈ 33.5 µM) against Bacillus cereus. The HC50 at 1 h in series [4] is 138 µg/mL. The Selectivity ratio in series [5] was determined as 5.5. Also, the values for the Activity with Staphylococcus aureus [6] and in the series on Staphylococcus aureus [7] were 15095 cps and 7822 nM, respectively.
On to `COc1c(OCCCCN2CCCC2)cc2oc3cc(OCCCCN4CCCC4)c(CC=C(C)C)c(O)c3c(=O)c2c1CC=C(C)C`, for which the MIC with Staphylococcus aureus [1] was 1.56 µg/mL (≈ 2.36 µM); with Staphylococcus aureus [2], 1.56 µg/mL (≈ 2.36 µM); in the series on Staphylococcus aureus [3], 1.56 µg/mL (≈ 2.36 µM); in the series on Bacillus cereus, 6.25 µg/mL (≈ 9.46 µM). The Selectivity ratio in series [5] worked out at 16. The Activity in the series on Staphylococcus aureus [6] turned out to be 814 cps; with Staphylococcus aureus [7], 465 nM.
Take `COc1c(OCCCCN2CCOCC2)cc2oc3cc(OCCCCN4CCOCC4)c(CC=C(C)C)c(O)c3c(=O)c2c1CC=C(C)C`: the MIC against Staphylococcus aureus [1], in the series with Staphylococcus aureus [2], in the series with Staphylococcus aureus [3] and with Bacillus cereus was > 50 µg/mL each time. In series [4], the concentration for 50% haemolysis (HC50) at 1 h is > 200 µg/mL. Moreover, the Activity is 6358 cps in the series on Staphylococcus aureus [6] and 229 nM in the series with Staphylococcus aureus [7].
As to `O=c1c2ccc(OCCCCN3CCCC3)cc2oc2cc(OCCCCN3CCCC3)cc(O)c12`, the MIC against Staphylococcus aureus [1], against Staphylococcus aureus [2], in the series with Staphylococcus aureus [3] and against Bacillus cereus was > 50 µg/mL throughout. Also, the HC50 at 1 h in series [4] is > 200 µg/mL.
As for `COc1c(OCCCCI)cc2oc3cc(OCCCCI)c(CC=C(C)C)c(OCCCCI)c3c(=O)c2c1CC=C(C)C`, the minimum inhibitory concentration (MIC) with Staphylococcus aureus [1] was > 50 µg/mL; with Staphylococcus aureus [2], > 50 µg/mL; against Staphylococcus aureus [3], > 50 µg/mL; against Bacillus cereus it was 50 µg/mL (≈ 52.3 µM). Also, the HC50 at 1 h in series [4] was > 200 µg/mL.
As to `COc1c(OCCCCN2CCCCC2)cc2oc3cc(OCCCCN4CCCCC4)c(CC=C(C)C)c(O)c3c(=O)c2c1CC=C(C)C`, the MIC against Staphylococcus aureus [1] was determined as 0.78 µg/mL (≈ 1.13 µM); against Staphylococcus aureus [2] it was 1.56 µg/mL (≈ 2.26 µM); with Staphylococcus aureus [3], 1.56 µg/mL (≈ 2.26 µM); with Bacillus cereus it was 6.25 µg/mL (≈ 9.07 µM). For the same compound, the Selectivity ratio in series [5] was determined as 24.7. In addition, the Activity in the series on Staphylococcus aureus [6] was determined as 2797 cps; in the series with Staphylococcus aureus [7] it was 626 nM.
Take `COc1c(OCCCCN(C)C)cc2oc3cc(OCCCCN(C)C)c(CCC(C)C)c(O)c3c(=O)c2c1CCC(C)C`: the MIC is 12.5 µg/mL (≈ 20.4 µM) with Staphylococcus aureus [1], 25 µg/mL (≈ 40.8 µM) in the series with Staphylococcus aureus [2], 12.5 µg/mL (≈ 20.4 µM) with Staphylococcus aureus [3] and 12.5 µg/mL (≈ 20.4 µM) against Bacillus cereus. For the same compound, the HC50 at 1 h in series [4] was determined as 60.7 µg/mL. Besides, the Selectivity ratio in series [5] turned out to be 4.9.
Take `COc1c(OCCCCN2CCCC2)cc2oc3cc(OCCCCN4CCCC4)c(CCC(C)C)c(O)c3c(=O)c2c1CCC(C)C`: the MIC against Staphylococcus aureus [1] stood at 12.5 µg/mL (≈ 18.8 µM); with Staphylococcus aureus [2], 6.25 µg/mL (≈ 9.4 µM); against Staphylococcus aureus [3], 6.25 µg/mL (≈ 9.4 µM); in the series on Bacillus cereus, 6.25 µg/mL (≈ 9.4 µM). For the same compound, the HC50 at 1 h in series [4] came out at 34.8 µg/mL. Besides, the Selectivity ratio in series [5] was determined as 1.4.
As to `COc1c(OCCCCN(CCO)CCO)cc2oc3cc(OCCCCN(CCO)CCO)c(CC=C(C)C)c(O)c3c(=O)c2c1CC=C(C)C`, the MIC with Staphylococcus aureus [1] came out at 3.12 µg/mL (≈ 4.29 µM); in the series with Staphylococcus aureus [2], 1.56 µg/mL (≈ 2.14 µM); in the series on Staphylococcus aureus [3], 0.78 µg/mL (≈ 1.07 µM); with Bacillus cereus, 3.12 µg/mL (≈ 4.29 µM). In series [4], this compound returned an HC50 at 1 h of 60.6 µg/mL. Also, the Activity in the series on Staphylococcus aureus [6] was determined as 59694 cps; with Staphylococcus aureus [7] it was 3741 nM.
Consider `COc1c(OCCCCn2cccn2)cc2oc3cc(OCCCCn4cccn4)c(CC=C(C)C)c(O)c3c(=O)c2c1CC=C(C)C`, for which the MIC in the series with Staphylococcus aureus [1], with Staphylococcus aureus [2], in the series with Staphylococcus aureus [3] and against Bacillus cereus was > 50 µg/mL in each case. Further, in series [4], the concentration for 50% haemolysis (HC50) at 1 h was > 200 µg/mL. The results for the Activity in the series with Staphylococcus aureus [6] and in the series on Staphylococcus aureus [7] were 3445 cps and 310 nM, respectively.
As to `COc1c(OCCCCN2CCSCC2)cc2oc3cc(OCCCCN4CCSCC4)c(CC=C(C)C)c(O)c3c(=O)c2c1CC=C(C)C`, the MIC against Staphylococcus aureus [1], with Staphylococcus aureus [2], against Staphylococcus aureus [3] and in the series on Bacillus cereus was > 50 µg/mL throughout. In addition, in series [4], the HC50 at 1 h is > 200 µg/mL. In addition, the results for the Activity in the series with Staphylococcus aureus [6] and in the series on Staphylococcus aureus [7] were 7129 cps and 5 nM, respectively.
As to `COc1c(OCCCCn2ccnc2)cc2oc3cc(OCCCCn4ccnc4)c(CC=C(C)C)c(O)c3c(=O)c2c1CC=C(C)C`, the MIC in the series with Staphylococcus aureus [1], in the series with Staphylococcus aureus [2], against Staphylococcus aureus [3] and against Bacillus cereus was > 50 µg/mL in each case. Moreover, in series [4], the HC50 at 1 h is > 200 µg/mL.
